High-throughput results as filed in PubChem.
Sampled rows, rich in hits. Any-hit rate of the full collection: about 3.1%.
OX1R antag-1: antagonists of human orexin 1 receptor (OX1R); Orexin/Hypocretin receptor type 1 (Homo sapiens), O43613; OX1R-expressing cells, FRET antagonist read-out; inhibition, % at 6.6 µM; hit rate 1.8% among 330,000; in the data active means inhibition mostly above about 38%, no sharp cut-off; inactive means mostly below about 40%
GPR7 antagonist: GPR7 receptor antagonists, primary screen, cell-based, fluorescence, single concentration. hit rate 1.1% among 290,000. Neuropeptides B/W receptor type 1 (Homo sapiens), P48145. AID 1861, 2009. GPR7-expressing cells, fluorescence antagonist assay. inhibition, % at 4.4 µM; in the data active means inhibition above about 16%, passing the limit was not always enough;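 further: cells stimulated with the agonist NPW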
OX1R antag-2: OX1R (HCRTR1) antagonists, primary screen, fluorescence, CHO/OX1R cells, Fluo-8 calcium, orexin A. inhibition, % at 5 µM. Fluo-8 calcium fluorescence. hit rate 0.43% among 330,000. Orexin/Hypocretin receptor type 1 (Homo sapiens), O43613;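 active means inhibition above its plate's threshold, mean inhibition of all tested compounds on the plate plus 3 SD, cut at about 37% in these data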
CHO parental Ca: ATP-evoked calcium signal inhibitors, parental CHO, primary screen, counter-screen for OX1R antagonist project, cell-based, fluorescence, Fluo-8 calcium dye | inhibition, % at 5.6 µM | AID 463079, 2010 | parental CHO-K1, ATP-induced calcium, Fluo-8 fluorescence | hit rate 0.63% among 330,000;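 active means inhibition above that plate's mean sample inhibition plus 3 SD, cut at about 26% in these data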
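test system = CHO parental line | reagent = ATP stimulus | measured by = intracellular calcium via Fluo-8 no-wash fluorescent dye | control set = ATP and no-ATP DMSO wells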
GalR3 antagonist: GalR3 antagonists in HEK293 cells, primary screen, cell-based, fluorescence readout; Galanin receptor type 3 (Homo sapiens), O60755; HEK293 GalR3-CNG cAMP membrane potential fluorescence; galR3 body fused to GalR1 C-terminus; inhibition, % at 3 µM; hit rate 0.44% among 360,000;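 active means inhibition above the screen-wide average plus 3 SD, cut at about 13% in these data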;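 further: forskolin and galanin both at EC90 stimulate the cells; cAMP rise reported by CNG channel membrane potential dye signal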
Target sequence (O60755 1-299 limits assumed): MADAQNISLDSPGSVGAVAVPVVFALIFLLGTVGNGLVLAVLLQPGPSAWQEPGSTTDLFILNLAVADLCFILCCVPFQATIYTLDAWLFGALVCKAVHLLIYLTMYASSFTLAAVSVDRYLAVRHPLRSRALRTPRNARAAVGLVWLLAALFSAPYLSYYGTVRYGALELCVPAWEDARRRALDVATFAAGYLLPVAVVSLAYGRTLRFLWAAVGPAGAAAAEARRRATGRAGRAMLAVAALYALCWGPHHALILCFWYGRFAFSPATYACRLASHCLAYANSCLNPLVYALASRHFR
Hits are given with their value; i = inactive; nt = no result shown.

SMILES | OX1R antag-1 | GPR7 antagonist | OX1R antag-2 | CHO parental Ca | GalR3 antagonist
O=C(NCCc1ccccc1)C1CCC(=O)N(CCCN2CCCC2=O)C1 (centres undefined) | i | i | i | i | i
O=[N+]([O-])c1ccc(/C=C/C2=NN(c3ccccc3)C(c3ccco3)C2)cc1 (centres undefined) | i | i | 79.9 | 68.8 | i
Cc1ccc(-c2nc3ccc(Br)cn3c2Cc2cccc(Cl)c2)cc1 | nt | nt | nt | nt | i
CC1=CC(=O)C(Sc2ccc(C)cc2)=CC1=O | nt | nt | nt | nt | i
CCOC(=O)c1cc(=O)c2c([N+](=O)[O-])ccc(OC)c2o1 | 69.8 | i | i | i | i
Cc1cc(Cl)cc(C)c1OCCNCc1ccccc1 | i | i | i | i | i
CN1CCCCC(NC(=O)C23CC4CC(CC(C4)C2)C3)C1=O (centres undefined) | nt | nt | nt | nt | i
C[C@]12CCC3c4ccc(OCC(=O)O)cc4CCC3C1CCC2=O (some centres undefined) | i | 21.6 | i | i | i
Cc1cccc(-n2c(C)nc3c(cnn3-c3ccc(F)cc3)c2=O)c1 | i | i | i | 35 | i
CN(C)C(CNc1ccc(S(C)(=O)=O)cc1[N+](=O)[O-])Cc1ccccc1 (centres undefined) | 43 | i | i | i | i
O=C(CC[C@H]1O[C@@H](n2ccc(=O)[nH]c2=O)[C@H](O)[C@@H]1O)N[C@@H](Cc1ccccc1)C(=O)NCc1ccccc1 | nt | nt | nt | nt | i
C=CCc1ccc(OCCOc2ccc(/C=N/n3cnnc3)cc2OCC)c(OC)c1 | i | i | i | 66.7 | i
CCN1C(=O)C(c2ccc(O)cc2)(c2ccc(O)cc2)c2ccccc21 | i | i | i | i | i
O=[N+]([O-])c1ccc(-c2nc3ccc([N+](=O)[O-])cc3[nH]2)cc1 | i | i | i | i | i
CCOC(=O)N/N=C/c1cn(CCCOc2ccc(C)cc2)c2ccccc12 | i | i | i | i | i
O=C(NCc1nnnn1-c1ccc(F)cc1)c1ccc([N+](=O)[O-])o1 | 54 | nt | i | i | i
COC(=O)Cc1nnn2c1[C@@H](C)[C@@H](c1ccccc1Br)O[C@@H](C)C2 | nt | nt | nt | nt | i
O=C(CN1C(=O)NC2(CCCCCCC2)C1=O)NC(=O)NCc1ccco1 | i | i | i | i | i
CCNC(=O)C1(C)CCN(C(=O)c2ccc3ccccc3c2)C1 (centres undefined) | nt | nt | nt | nt | i
O=C(OCc1ccccn1)c1ccc(COc2ccc3ccccc3c2)o1 | i | i | i | 48 | i
COc1cccc(CNC(=O)CSc2nc3ccc(C)cc3[nH]2)c1 | 41.7 | i | i | i | i
C[C@@H]1CCCCO[C@H](CN(C)Cc2ccncc2)[C@@H](C)CN([C@H](C)CO)C(=O)c2cc(N(C)C)ccc2O1 | nt | nt | nt | nt | i
COc1ccc(C)cc1NC(=O)C1CCCCN1S(=O)(=O)c1ccccc1 (centres undefined) | 66 | nt | i | i | i
COc1cccc(OCCn2cc(C(=O)c3ccco3)c3ccccc32)c1 | i | i | 46.1 | i | i
COc1ccc(Cn2cc(Cn3c4ccccc4c(=O)n3C(C)C)nn2)cc1 | nt | nt | nt | nt | i
SMILES | OX1R antag-1 | GPR7 antagonist | OX1R antag-2 | CHO parental Ca | GalR3 antagonist
O=C1c2ccccc2C(=O)N1CCc1nc2ccccc2c(=O)n1-c1ccccn1 | 62.1 | i | i | i | i
O=C(Cn1ncc(Cl)c(Cl)c1=O)N1CCN(S(=O)(=O)c2ccc3ccccc3c2)CC1 | i | 40 | i | 31 | i
Cc1cccc(N2CC(C(=O)OCC(=O)Nc3sccc3C(N)=O)CC2=O)c1C (centres undefined) | i | nt | i | i | i
Cc1ccnc(-n2c(CCN3C(=O)c4ccccc4C3=O)nc3ccccc3c2=O)c1 | i | i | i | i | i
CCNC(=O)c1cc2c(=O)n3cccc(C)c3nc2n(CCc2ccccc2)c1=N | i | i | i | i | i
CN1OC[C@@H]2CN3C(=Nc4cc(C(F)(F)F)cc(C(F)(F)F)c4)Sc4ccccc4[C@@H]3C[C@@H]21 | nt | nt | nt | nt | i
N/C(=N\OC(=O)Oc1ccccc1)c1ccc([N+](=O)[O-])cc1 | 67.5 | i | i | i | i
CC1=C/C(=C(/c2cc(C)c(O)c(Br)c2)c2ccccc2S(=O)(=O)O)C=C(Br)C1=O | 41 | i | i | i | i
O=C(Nc1ccc(Br)cc1)c1ccc(F)c(S(=O)(=O)NCc2cccs2)c1 | 94 | i | 55 | i | 109
Cc1ccc(S(=O)(=O)N2CCC[C@H]2C(=O)Nc2ccccc2C)cc1 | 48 | nt | i | i | i
